Measurements as given in ChEMBL document CHEMBL1240487, “Discovery of a potent, selective, and orally bioavailable pyridinyl-pyrimidine phthalazine aurora kinase inhibitor” (J Med Chem, 2010).

How the values were obtained:
[1] = biological target: T1, Ephrin type-B receptor 4 (Homo sapiens, UniProt P54760); assay: Inhibition of EphB4 by HTRF assay
T1 sequence (P54760 whole entry): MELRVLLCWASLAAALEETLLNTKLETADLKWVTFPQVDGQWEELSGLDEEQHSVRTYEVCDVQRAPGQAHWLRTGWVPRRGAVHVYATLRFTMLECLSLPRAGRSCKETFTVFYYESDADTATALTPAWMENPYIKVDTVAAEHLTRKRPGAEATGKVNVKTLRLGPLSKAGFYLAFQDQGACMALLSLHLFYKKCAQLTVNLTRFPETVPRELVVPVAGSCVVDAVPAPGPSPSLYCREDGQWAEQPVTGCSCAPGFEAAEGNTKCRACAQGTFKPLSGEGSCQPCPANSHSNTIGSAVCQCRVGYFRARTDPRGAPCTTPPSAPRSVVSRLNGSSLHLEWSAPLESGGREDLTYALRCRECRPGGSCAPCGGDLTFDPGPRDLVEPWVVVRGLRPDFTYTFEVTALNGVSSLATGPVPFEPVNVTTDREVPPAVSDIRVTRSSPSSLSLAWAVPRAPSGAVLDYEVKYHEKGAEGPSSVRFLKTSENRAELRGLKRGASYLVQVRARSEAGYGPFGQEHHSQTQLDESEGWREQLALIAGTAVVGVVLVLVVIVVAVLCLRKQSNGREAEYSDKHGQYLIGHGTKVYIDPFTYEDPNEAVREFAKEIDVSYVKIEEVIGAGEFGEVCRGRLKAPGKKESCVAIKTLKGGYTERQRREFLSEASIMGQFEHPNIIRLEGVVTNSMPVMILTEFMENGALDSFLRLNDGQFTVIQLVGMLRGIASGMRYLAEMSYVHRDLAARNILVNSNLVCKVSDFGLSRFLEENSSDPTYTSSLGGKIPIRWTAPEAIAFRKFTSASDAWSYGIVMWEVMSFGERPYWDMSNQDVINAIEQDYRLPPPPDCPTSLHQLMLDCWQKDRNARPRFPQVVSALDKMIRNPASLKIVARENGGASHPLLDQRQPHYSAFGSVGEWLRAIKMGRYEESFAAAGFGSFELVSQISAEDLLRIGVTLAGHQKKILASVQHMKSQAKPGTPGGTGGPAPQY
Outline: (§1)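 Enzyme inhibition was run with ATP at its Km for each kinase. Values are averages of at least two determinations.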

[2] = biological target: Cyclin-dependent kinase 5 (Homo sapiens, UniProt Q00535); assay: Inhibition of CDK5 by HTRF assay; outline: as §1
[3] = biological target: Mitogen-activated protein kinase 3 (Homo sapiens, UniProt P27361); assay: Inhibition of Erk1 by HTRF assay; outline: as §1
[4] = biological target: RAC-alpha serine/threonine-protein kinase (Homo sapiens, UniProt P31749); assay: Inhibition of PKBalpha by HTRF assay; outline: as §1
[5] = biological target: Ribosomal protein S6 kinase beta-1 (Homo sapiens, UniProt P23443); assay: Inhibition of p70s6k by HTRF assay; outline: as §1
[6] = biological target: T2, Tyrosine-protein kinase ZAP-70 (Homo sapiens, UniProt P43403); assay: Inhibition of Zap70 by HTRF assay; outline: as §1
T2 sequence (P43403 whole entry): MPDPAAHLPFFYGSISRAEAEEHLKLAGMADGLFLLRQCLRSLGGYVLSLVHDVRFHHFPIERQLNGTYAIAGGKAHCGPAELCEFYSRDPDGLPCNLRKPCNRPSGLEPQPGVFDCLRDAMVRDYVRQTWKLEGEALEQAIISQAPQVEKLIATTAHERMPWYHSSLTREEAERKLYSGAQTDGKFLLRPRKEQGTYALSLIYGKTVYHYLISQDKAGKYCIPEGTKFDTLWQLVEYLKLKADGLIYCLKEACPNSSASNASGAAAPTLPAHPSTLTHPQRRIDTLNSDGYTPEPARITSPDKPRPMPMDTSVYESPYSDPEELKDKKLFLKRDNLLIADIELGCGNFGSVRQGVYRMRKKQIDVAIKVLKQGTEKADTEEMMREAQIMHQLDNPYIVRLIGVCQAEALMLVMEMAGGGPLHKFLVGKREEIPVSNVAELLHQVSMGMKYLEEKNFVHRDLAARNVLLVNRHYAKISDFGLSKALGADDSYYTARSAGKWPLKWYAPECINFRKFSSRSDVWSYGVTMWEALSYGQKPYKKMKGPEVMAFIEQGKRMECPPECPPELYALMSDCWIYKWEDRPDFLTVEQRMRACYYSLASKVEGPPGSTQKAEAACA

[7] = biological target: Tyrosine-protein kinase JAK2 (Homo sapiens, UniProt O60674); assay: Inhibition of Jak2 by HTRF assay; outline: as §1
[8] = biological target: Insulin-like growth factor 1 receptor (Homo sapiens, UniProt P08069); assay: Inhibition of IGFR1 by HTRF assay; outline: as §1
Chain of Insulin-like growth factor 1 receptor (P08069 31-736 limits assumed): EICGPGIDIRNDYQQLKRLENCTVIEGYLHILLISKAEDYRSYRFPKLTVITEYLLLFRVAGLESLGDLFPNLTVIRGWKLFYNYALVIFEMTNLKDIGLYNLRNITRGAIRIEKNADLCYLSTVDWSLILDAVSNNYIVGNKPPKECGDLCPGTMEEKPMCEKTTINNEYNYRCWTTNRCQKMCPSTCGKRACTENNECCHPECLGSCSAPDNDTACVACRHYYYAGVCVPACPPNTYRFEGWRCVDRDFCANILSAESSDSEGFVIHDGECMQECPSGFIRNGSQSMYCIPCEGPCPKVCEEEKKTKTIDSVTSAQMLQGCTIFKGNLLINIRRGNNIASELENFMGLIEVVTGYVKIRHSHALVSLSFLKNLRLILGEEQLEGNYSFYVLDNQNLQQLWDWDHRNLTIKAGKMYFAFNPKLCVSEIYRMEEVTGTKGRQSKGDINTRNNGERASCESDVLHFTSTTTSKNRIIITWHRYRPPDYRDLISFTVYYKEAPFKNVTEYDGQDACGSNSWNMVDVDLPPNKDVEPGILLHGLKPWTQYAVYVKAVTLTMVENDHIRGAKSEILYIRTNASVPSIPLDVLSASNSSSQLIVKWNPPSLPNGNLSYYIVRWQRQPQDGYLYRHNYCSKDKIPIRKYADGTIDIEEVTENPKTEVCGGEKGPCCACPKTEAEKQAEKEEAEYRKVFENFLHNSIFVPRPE
Chain of Insulin-like growth factor 1 receptor (P08069 741-1367 limits assumed): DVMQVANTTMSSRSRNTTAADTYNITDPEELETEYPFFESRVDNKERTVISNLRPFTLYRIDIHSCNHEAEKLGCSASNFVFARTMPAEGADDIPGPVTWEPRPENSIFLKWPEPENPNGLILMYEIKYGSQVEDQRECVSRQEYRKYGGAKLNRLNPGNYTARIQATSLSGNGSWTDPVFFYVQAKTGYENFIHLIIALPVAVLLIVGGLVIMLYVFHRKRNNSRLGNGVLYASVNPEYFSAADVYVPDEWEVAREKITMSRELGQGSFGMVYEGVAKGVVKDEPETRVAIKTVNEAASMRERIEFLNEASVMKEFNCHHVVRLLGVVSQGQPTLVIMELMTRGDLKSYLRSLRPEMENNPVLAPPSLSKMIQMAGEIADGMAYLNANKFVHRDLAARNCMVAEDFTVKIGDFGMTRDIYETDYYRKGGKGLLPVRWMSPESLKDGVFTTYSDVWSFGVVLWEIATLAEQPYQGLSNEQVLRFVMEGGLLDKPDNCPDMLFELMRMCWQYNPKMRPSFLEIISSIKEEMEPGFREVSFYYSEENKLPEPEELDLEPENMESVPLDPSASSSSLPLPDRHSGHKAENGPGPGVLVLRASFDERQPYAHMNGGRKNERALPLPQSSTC

Chain of Ribosomal protein S6 kinase beta-1 (P23443 whole entry): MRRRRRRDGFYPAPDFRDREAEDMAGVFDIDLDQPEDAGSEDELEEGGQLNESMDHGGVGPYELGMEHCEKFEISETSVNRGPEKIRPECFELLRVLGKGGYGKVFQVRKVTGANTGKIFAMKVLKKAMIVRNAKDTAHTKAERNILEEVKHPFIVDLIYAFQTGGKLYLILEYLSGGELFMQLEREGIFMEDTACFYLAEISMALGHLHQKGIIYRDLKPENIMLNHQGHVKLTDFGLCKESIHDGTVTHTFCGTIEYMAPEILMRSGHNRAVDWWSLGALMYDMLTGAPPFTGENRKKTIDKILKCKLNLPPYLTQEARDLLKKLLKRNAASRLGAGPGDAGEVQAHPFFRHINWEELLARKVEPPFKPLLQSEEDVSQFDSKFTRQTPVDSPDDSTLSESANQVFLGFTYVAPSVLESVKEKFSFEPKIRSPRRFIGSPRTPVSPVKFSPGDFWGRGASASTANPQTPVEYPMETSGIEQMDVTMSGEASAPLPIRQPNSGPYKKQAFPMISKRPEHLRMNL
Chain of Tyrosine-protein kinase JAK2 (O60674 whole entry): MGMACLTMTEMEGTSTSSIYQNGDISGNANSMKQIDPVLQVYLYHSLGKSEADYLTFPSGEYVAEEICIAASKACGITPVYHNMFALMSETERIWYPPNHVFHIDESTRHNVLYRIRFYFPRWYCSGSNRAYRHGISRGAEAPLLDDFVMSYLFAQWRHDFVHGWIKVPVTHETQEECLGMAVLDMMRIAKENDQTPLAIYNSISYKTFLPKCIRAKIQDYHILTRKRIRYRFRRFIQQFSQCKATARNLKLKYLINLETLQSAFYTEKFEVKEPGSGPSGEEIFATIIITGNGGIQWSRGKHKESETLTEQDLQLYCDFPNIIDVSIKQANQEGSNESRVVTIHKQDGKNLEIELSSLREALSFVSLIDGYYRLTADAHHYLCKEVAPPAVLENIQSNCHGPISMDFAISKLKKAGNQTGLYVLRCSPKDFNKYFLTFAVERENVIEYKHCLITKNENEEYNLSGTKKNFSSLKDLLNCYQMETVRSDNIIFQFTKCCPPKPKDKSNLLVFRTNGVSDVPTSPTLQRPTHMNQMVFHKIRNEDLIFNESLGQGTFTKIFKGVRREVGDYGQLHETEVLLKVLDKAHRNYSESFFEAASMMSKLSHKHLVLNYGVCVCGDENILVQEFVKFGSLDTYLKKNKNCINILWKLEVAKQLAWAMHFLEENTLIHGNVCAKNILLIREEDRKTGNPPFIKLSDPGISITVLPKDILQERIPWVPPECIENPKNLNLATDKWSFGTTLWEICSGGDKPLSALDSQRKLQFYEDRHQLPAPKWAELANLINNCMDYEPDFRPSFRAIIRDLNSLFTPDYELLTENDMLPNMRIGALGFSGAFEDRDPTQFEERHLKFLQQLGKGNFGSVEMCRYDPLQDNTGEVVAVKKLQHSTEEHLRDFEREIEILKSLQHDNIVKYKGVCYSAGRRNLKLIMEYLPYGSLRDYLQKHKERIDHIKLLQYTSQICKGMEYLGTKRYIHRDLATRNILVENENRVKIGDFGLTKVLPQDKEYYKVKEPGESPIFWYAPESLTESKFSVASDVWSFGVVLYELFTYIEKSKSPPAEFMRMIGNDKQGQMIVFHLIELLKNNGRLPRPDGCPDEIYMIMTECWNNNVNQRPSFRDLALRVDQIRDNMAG
Chain of RAC-alpha serine/threonine-protein kinase (P31749 whole entry): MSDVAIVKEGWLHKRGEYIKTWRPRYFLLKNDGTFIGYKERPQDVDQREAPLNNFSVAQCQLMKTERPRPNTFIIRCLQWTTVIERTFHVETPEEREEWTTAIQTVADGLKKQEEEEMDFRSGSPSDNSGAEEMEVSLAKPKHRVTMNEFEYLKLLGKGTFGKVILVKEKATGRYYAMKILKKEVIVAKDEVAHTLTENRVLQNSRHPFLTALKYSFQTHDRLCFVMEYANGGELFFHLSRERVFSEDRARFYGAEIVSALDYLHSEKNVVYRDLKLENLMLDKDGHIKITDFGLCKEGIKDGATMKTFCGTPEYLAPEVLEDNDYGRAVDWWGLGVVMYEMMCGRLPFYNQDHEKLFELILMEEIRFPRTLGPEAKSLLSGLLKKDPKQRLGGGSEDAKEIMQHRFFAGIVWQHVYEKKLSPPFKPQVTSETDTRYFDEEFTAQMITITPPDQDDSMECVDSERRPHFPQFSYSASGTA
Chain of Mitogen-activated protein kinase 3 (P27361 whole entry): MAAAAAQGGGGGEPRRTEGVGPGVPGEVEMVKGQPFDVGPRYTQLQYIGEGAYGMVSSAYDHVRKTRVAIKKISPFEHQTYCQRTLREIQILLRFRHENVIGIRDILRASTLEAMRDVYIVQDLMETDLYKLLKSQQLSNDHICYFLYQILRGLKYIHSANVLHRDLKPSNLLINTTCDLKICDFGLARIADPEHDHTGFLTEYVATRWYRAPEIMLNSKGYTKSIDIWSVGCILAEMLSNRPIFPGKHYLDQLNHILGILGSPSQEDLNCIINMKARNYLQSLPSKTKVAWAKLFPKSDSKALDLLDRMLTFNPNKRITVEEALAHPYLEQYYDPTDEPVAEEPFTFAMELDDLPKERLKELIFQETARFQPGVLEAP
Chain of Cyclin-dependent kinase 5 (Q00535 whole entry): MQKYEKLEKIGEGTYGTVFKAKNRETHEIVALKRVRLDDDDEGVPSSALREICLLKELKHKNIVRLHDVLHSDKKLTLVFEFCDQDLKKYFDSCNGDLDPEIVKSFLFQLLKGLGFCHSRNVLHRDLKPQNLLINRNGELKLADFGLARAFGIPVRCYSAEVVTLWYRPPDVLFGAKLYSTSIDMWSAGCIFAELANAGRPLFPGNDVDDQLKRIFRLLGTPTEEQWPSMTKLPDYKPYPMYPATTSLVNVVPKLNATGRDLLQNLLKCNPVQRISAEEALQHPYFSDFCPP

SMILES: CNc1nccc(-c2cccnc2Oc2ccc(NC(=O)c3ccccc3Nc3ccccc3)cc2)n1
- IC50 [1]: > 1 µM
- IC50 [2]: > 1 µM
- IC50 [3]: > 1 µM
- IC50 [4]: > 1 µM
- IC50 [5]: > 1 µM
- IC50 [6]: > 1 µM
- IC50 [7]: > 1 µM
- IC50 [8]: > 1 µM

SMILES: CNc1nccc(-c2cccnc2Oc2ccc(Nc3nnc(-c4ccc(F)cc4)c4ccccc34)cc2)n1
- IC50 [1]: > 25 µM
- IC50 [2]: > 25 µM
- IC50 [3]: > 25 µM
- IC50 [4]: > 25 µM
- IC50 [5]: > 25 µM
- IC50 [6]: > 25 µM
- IC50 [7]: > 25 µM
- IC50 [8]: > 25 µM

SMILES: CNc1nccc(-c2cccnc2Oc2ccc(NC(=O)c3cccc(C(F)(F)F)c3)cc2C)n1
- IC50 [1]: > 8 µM
- IC50 [2]: > 8 µM
- IC50 [3]: > 8 µM
- IC50 [4]: > 8 µM
- IC50 [5]: > 8 µM
- IC50 [6]: > 8 µM
- IC50 [7]: > 8 µM
- IC50 [8]: > 8 µM
